The chains are these.
B1: tRNA (parent)
chain: GUUCCGUUGGCGUAAUGGUAACGCGUCUCCCUCCUAAGGAGAAGACUGCGGGUUCGAGUCCCGUACGGAACG

Variants at the floor of the assay were thinned out.

Variants of B1 are the subject of this data set. Nature of the data set: yeast fitness relative to wild type (ratio to wild type); higher = fitter; tRNA-Arg(CCU), competitive growth, 37 C, YPD. A digest of the protocol: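 Changes in genotype frequencies gave Darwinian fitness relative to wild type. Frequencies were read by 100-nucleotide paired-end sequencing of gene amplicons before and after pooled Saccharomyces cerevisiae strains, carrying tRNA-Arg(CCU) gene variants at the native locus, were competed in YPD at 37°C for 24 hours in six replicates. A genotype was kept only with ≥ 100 starting reads, and estimates < 0.5 were set to 0.5.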
Regarding C29G A36U A42G C55A, the yeast fitness was at most 0.5.

Turning to U28C A43C G44C C61G A65U, the yeast fitness is at most 0.5.

Take U28G C30G A40C A42U G67A: the yeast fitness was at most 0.5.

Consider U28A C33G A43C A57C G67A A69U, for which the yeast fitness was at most 0.5.

As to U28G C29A G41C A43U C66G, the yeast fitness came out at 0.595.

C29A U32A A65C: the yeast fitness was at most 0.5.

Consider U28A C33U C55G, for which the yeast fitness was at most 0.5.

On to U28A C29A A37G, for which the yeast fitness was at most 0.5.

Take U28A C46A: the yeast fitness was 0.846.

Regarding U28A C46G, the yeast fitness is 0.76.

Regarding C29A C30U C33G C46U, the yeast fitness was at most 0.5.

Regarding U28C G38C G51C, the yeast fitness was at most 0.5.

Consider U28A A45G, for which the yeast fitness is 0.762.

On to U28C A45C, for which the yeast fitness was 0.993.

For the variant U28C A45U, the yeast fitness amounted to 0.985.

U28A G63C: the yeast fitness is 0.624.

As for U28G U35C, the yeast fitness was 0.758.

For the variant U28C U54G A70U, the yeast fitness was at most 0.5.

For C29A A45C C46G G68C, the yeast fitness is at most 0.5.

For C29G A36G G38A A45G, the yeast fitness is at most 0.5.

Consider U28A C49G A57G, for which the yeast fitness is at most 0.5.

For the variant U28A G68A, the yeast fitness stood at 0.581.

U28C G44A A57G: the yeast fitness stood at 0.578.

As to C29A C49U, the yeast fitness amounted to 0.627.

In the case of C29A C30A G67U, the yeast fitness stood at 0.667.

As for U28C G56C, the yeast fitness came to 0.53.

For U28A A42G C55A C66A, the yeast fitness was at most 0.5.

As for U28A C31A A42C A45U G51A U64A, the yeast fitness was found to be 0.512.

As for C29A C33U U47A A57U, the yeast fitness was at most 0.5.

For the variant U28C C49U, the yeast fitness stood at 0.905.

For C29G A43U C46U G67C, the yeast fitness is at most 0.5.

Regarding U28G C31U A40C A70U, the yeast fitness is at most 0.5.

As for C29G A37U U59C C66G, the yeast fitness worked out at 0.687.

Take C29A G67A: the yeast fitness stood at 0.605.

With C29A G67C, the yeast fitness was 0.646.

For U28C C60G, the yeast fitness worked out at 0.572.

For the variant U28C C60A, the yeast fitness was 0.632.

For U28A C33A G52A, the yeast fitness is at most 0.5.

Turning to C29A C33G A70G, the yeast fitness is at most 0.5.

U28C G51C A65C: the yeast fitness was at most 0.5.

As for U28A C29U A45C A69C, the yeast fitness came out at 0.541.

As to C29A A37C A40U G63A, the yeast fitness worked out at 0.519.

Take U28A C66U: the yeast fitness turned out to be 0.796.

In the case of U28G G56C, the yeast fitness was determined as 0.655.

Regarding C29A A42U, the yeast fitness was found to be 0.632.

U28C A40G A70U: the yeast fitness came to 0.603.

U28A C31A G51C: the yeast fitness was at most 0.5.

With U28C A65G, the yeast fitness was 0.998.

As for C29A U47C G50C A57C, the yeast fitness amounted to 0.582.

Regarding C29A G58C G67A, the yeast fitness turned out to be 0.589.

As for C29A C31G C49A C55G, the yeast fitness is 0.549.

Consider U28A C29G G68C, for which the yeast fitness is at most 0.5.

For the variant U28G A45G G51C A70G, the yeast fitness was at most 0.5.

As to U28C G52A C61U A70C, the yeast fitness is 0.549.

In the case of U28C G50U, the yeast fitness was 0.602.

Turning to U28C A36C, the yeast fitness was 0.579.

Turning to U28A A43G G68C, the yeast fitness worked out at 0.642.

C29G A45G: the yeast fitness is 0.609.

On to U28C C62A, for which the yeast fitness is 0.746.

Consider C29G A37C C60A A70G, for which the yeast fitness was at most 0.5.

As to U28A U32C C49G G52A, the yeast fitness is at most 0.5.

Regarding U28A A70G, the yeast fitness came to 0.904.

For U28G U59A A70C, the yeast fitness was at most 0.5.

For the variant U28G A36G A65U, the yeast fitness was at most 0.5.

Take C29G C30U A36C G39A C46G: the yeast fitness was found to be 0.52.

Take C29A A37C A45C U47A: the yeast fitness amounted to 0.573.

U28C A42G C55U A70U: the yeast fitness is at most 0.5.

With U28A C55G C62G, the yeast fitness is at most 0.5.

Take C29G A43U: the yeast fitness stood at 0.594.

Take C29G A36U C49U C60U: the yeast fitness was at most 0.5.

Turning to C29G A43G A45C, the yeast fitness was at most 0.5.

Take U28C A42C: the yeast fitness came to 0.858.

Take C29A G41A A43C A69C: the yeast fitness was at most 0.5.

In the case of U28C U59G, the yeast fitness is 0.852.

In the case of U28A A42G C66U G67C, the yeast fitness was at most 0.5.

On to C29A C66A G68C, for which the yeast fitness was at most 0.5.

Regarding U28A C30U C55A, the yeast fitness is at most 0.5.

Regarding U28A G67C, the yeast fitness was found to be 0.774.

On to C29A C46G A65G A70U, for which the yeast fitness was at most 0.5.

In the case of U28C C31U C60U, the yeast fitness is at most 0.5.

Consider U28A C29G G51A G56A C66G, for which the yeast fitness was at most 0.5.

Consider U28C G38C G52A, for which the yeast fitness was at most 0.5.

C29A A57G U64A: the yeast fitness is at most 0.5.

Regarding C29A, the yeast fitness is 0.631.

As for C29G, the yeast fitness amounted to 0.686.

Take C29G A45G G52C A57U: the yeast fitness was at most 0.5.

As for U28A C33G A36U A40G U54C A65U, the yeast fitness is at most 0.5.

For the variant U28G C46G C61U, the yeast fitness was at most 0.5.

Turning to U28G G38C C62G C66U, the yeast fitness was at most 0.5.

Regarding C29A G50C U64C, the yeast fitness is at most 0.5.

With C29A C46A C55A A57G, the yeast fitness was at most 0.5.

Take U28A A45C C46A: the yeast fitness was at most 0.5.

Regarding C29G A40U G67C, the yeast fitness was found to be 0.517.

With C29G A42C G51A A70U, the yeast fitness was at most 0.5.

U28A G41A G67A: the yeast fitness was at most 0.5.

Turning to U28C C49U G63U, the yeast fitness worked out at 0.531.

Consider C29A G56C A57G G68U, for which the yeast fitness was at most 0.5.

U28C G41C C49A C61U A70U: the yeast fitness is at most 0.5.

As for U28C A42G U47A, the yeast fitness was 0.535.

Turning to C29G A40G, the yeast fitness came out at 0.648.

Consider U28A C60A, for which the yeast fitness was 0.535.

For the variant U28A C60G, the yeast fitness was 0.572.

Take U28A C34U A40U A45U C66U: the yeast fitness is at most 0.5.

Regarding C29A G48A C66U, the yeast fitness was at most 0.5.

Regarding U28C G41C C60A C66U, the yeast fitness is at most 0.5.

Consider U28G C33G C49U, for which the yeast fitness was at most 0.5.

For the variant U28A A42G, the yeast fitness was 0.667.

Regarding U28A G48C A69U A70U, the yeast fitness was at most 0.5.

Turning to C29G A40C A43G A45C U47C C62U A69C, the yeast fitness is at most 0.5.

For C29G A65C, the yeast fitness was determined as 0.564.

With C29G A65G, the yeast fitness is 0.713.

As for U28A C31A, the yeast fitness amounted to 0.687.

U28A C31G A57G C62U: the yeast fitness was at most 0.5.

Regarding C29A G50A, the yeast fitness amounted to 0.678.

Take U28G A40U A43U: the yeast fitness worked out at 0.878.

Turning to U28C C55U G67C, the yeast fitness was 0.557.

Turning to U28A C34U G52A U59C C66U, the yeast fitness is at most 0.5.

As for U28C G67C, the yeast fitness worked out at 0.845.

Turning to U28C U35A, the yeast fitness was 0.578.

Take C29A C34G: the yeast fitness was at most 0.5.

In the case of U28G A57U U59C, the yeast fitness was at most 0.5.

Regarding C29A C30U G48A G50A, the yeast fitness was at most 0.5.

In the case of U28A U64G, the yeast fitness turned out to be 0.709.

Consider U28C C29G C30G A36G, for which the yeast fitness is at most 0.5.

Take C29A C62U: the yeast fitness came to 0.723.

As for U28C A40G A45C A70U, the yeast fitness was determined as 0.911.

U28A C31U C66A: the yeast fitness is at most 0.5.

Turning to U28G C30U, the yeast fitness was 0.693.

Take U28C C33U A45U: the yeast fitness was 0.578.

Turning to U28A U54A, the yeast fitness came to 0.594.

As for U28C C31U, the yeast fitness worked out at 0.981.

As for U28G G41C U53A, the yeast fitness was at most 0.5.

With C29A A57C U59A, the yeast fitness worked out at 0.55.

Take C29A A40U: the yeast fitness turned out to be 0.684.

Take C29A A40C: the yeast fitness worked out at 0.741.

For the variant U28C A43G, the yeast fitness was determined as 0.976.

Take U28C A43C: the yeast fitness worked out at 0.758.

As for C29A A70U, the yeast fitness was determined as 0.891.

In the case of C29A A70C, the yeast fitness amounted to 0.635.

In the case of U28C C49G U59C, the yeast fitness is at most 0.5.

U28G A40C A42G A69C: the yeast fitness came to 0.808.

On to U28C C33G G38A U64G, for which the yeast fitness is at most 0.5.

For the variant C29A A45C C46U G51A G56A, the yeast fitness is at most 0.5.

U28C A45C G50A C62U: the yeast fitness is at most 0.5.

Regarding U28A C29G C33A A42U A70U, the yeast fitness was found to be 0.531.

On to U28C U54G A57C C62U, for which the yeast fitness is at most 0.5.

As to U28G A70G, the yeast fitness was found to be 0.826.

For C29A G58A C61G A70U, the yeast fitness was 0.642.

On to C29A C34G A36G A40C U47A U64C, for which the yeast fitness was at most 0.5.

In the case of U28A A43U A65U, the yeast fitness was at most 0.5.

For the variant U28C C34U C55U C61A, the yeast fitness worked out at 0.592.

In the case of U28G U32A G38C A65C G67C, the yeast fitness was at most 0.5.

Regarding C29A A69U, the yeast fitness is 0.756.

Take C29A A69C: the yeast fitness worked out at 0.679.

In the case of C29G A36G A65C, the yeast fitness was at most 0.5.

Consider U28C U32C C62A, for which the yeast fitness was at most 0.5.

Regarding U28G C29A G41C A43U, the yeast fitness is at most 0.5.

Take C29A C55U G63C: the yeast fitness is at most 0.5.

With U28G C46G C49U C61A, the yeast fitness was at most 0.5.

Take C29G A40U G50C: the yeast fitness turned out to be 0.636.

Take U28G A36G A45G A69U: the yeast fitness turned out to be 0.825.

In the case of U28A A42G C60U, the yeast fitness is at most 0.5.

In the case of C29A U35A G56A G63A, the yeast fitness stood at 0.525.

Regarding C29A C30U G48A G50A C60A, the yeast fitness was at most 0.5.

Consider U28G G38A C60G A65C A69C, for which the yeast fitness turned out to be 0.618.

For C29G A37C G63A, the yeast fitness is at most 0.5.

For the variant U28A C29A, the yeast fitness was 0.598.

The values above are taken from the RNAGym collection of RNA variant scans (doi:10.1126/science.aae0568).
